The values below come from ChEMBL document CHEMBL4715756, “Nitrotriazole-based acetamides and propanamides with broad spectrum antitrypanosomal activity” (Eur J Med Chem, 2016).

SMILES strings stand for the structures. Activity calls are given as the source filed them. The calls are words filed in the database; no cut-off is given here.

Data set [1] has as its system Trypanosoma brucei rhodesiense. Description: Substrate activity at Trypanosoma brucei rhodesiense recombinant His-tagged type 1 nitroreductase assessed as enzyme specific activity using NADH at 100 uM by spectrophotometrically. Summed up:
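Purified recombinant his-tagged TbNTR. Each nitrotriazole substrate at 100 µM with NADH 100 µM. NADH oxidation followed spectrophotometrically at 340 nm. Specific activity given as nmol NADH oxidized min^-1 mg^-1 protein, mean of three experiments ± SD.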

Data set [2] in a line: Dissociation constant, pKa of the compound.
A short description of data set [3]: Toxicity in Trypanosoma cruzi Brazil trypomastigotes expressing firefly luciferase infected BALB/c mouse assessed toxic symptoms at 15 mg/kg, ip measured after 5 to 10 days. The class given is organism-based. The note with it: in vivo, time 5-10 day. In short, it runs like this:
(§1)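 Same infected Balb/c model: luciferase T. cruzi, 10^5 trypomastigotes. Daily i.p. dosing for 10 days from day 4 post infection at 13 or 15 mg/kg/day, in 2% methylcellulose + 0.5% Tween 80, 5 mice/group. Mice observed for general health and deaths over the treatment period.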

For data set [4], the system named is Trypanosoma cruzi. Description: Anti-chagasic activity against Trypanosoma cruzi Brazil trypomastigotes expressing firefly luciferase infected in BALB/c mouse assessed as reduction in parasitemia at 15 mg/kg/day, ip measured after 10 days by bioluminescence assay. The class given is functional, organism-based. The conditions noted are these: time 10.0 day.
For data set [5], the system named is Trypanosoma cruzi. The data set is described as follows: Anti-chagasic activity against Trypanosoma cruzi Brazil trypomastigotes expressing firefly luciferase infected in BALB/c mouse assessed as reduction in parasitemia at 15 mg/kg/day, ip measured after 5 days by bioluminescence assay. The class given is functional, organism-based. The conditions noted are these: time 5.0 day.

A short description of data set [6]: in vitro. The note with it: rat.
The nature of data set [7]: in vitro. The conditions noted are these: rat, L6 cells versus Leishmania donovani MHOM/ET/67/L82.
The subject of data set [8] is Trypanosoma cruzi. Description: Anti-chagasic activity against Trypanosoma cruzi Brazil trypomastigotes expressing firefly luciferase infected in BALB/c mouse assessed as reduction in parasitemia at 13 mg/kg/day, ip measured after 5 days by bioluminescence assay. Type of data set: functional, organism-based. The note with it: time 5.0 day.
Data set [9] is described as follows: Toxicity in Trypanosoma cruzi Brazil trypomastigotes expressing firefly luciferase infected BALB/c mouse assessed toxic symptoms at 13 mg/kg, ip measured after 5 to 10 days. The note with it: in vivo, time 5-10 day. The class given is organism-based. Summed up:
as §1

For data set [10], the system named is Trypanosoma cruzi. The data set is described as follows: Anti-chagasic activity against Trypanosoma cruzi Brazil trypomastigotes expressing firefly luciferase infected in BALB/c mouse assessed as reduction in parasitemia at 13 mg/kg/day, ip measured after 10 days by bioluminescence assay. Type of data set: functional, organism-based. The conditions noted are these: time 10.0 day.

A short description of data set [11]: in vitro. The conditions noted are these: rat, L6 cells versus Trypanosoma cruzi Tulahuen C4.
In data set [12] the test system is Trypanosoma cruzi. Description: Trypanocidal activity against Trypanosoma cruzi Tulahuen C4 amastigotes infected in rat L6 cells in vitro.
The nature of data set [13]: Toxicity in Trypanosoma cruzi Brazil trypomastigotes expressing firefly luciferase infected BALB/c mouse assessed as healthy appearance at 13 mg/kg, ip measured after 5 to 10 days. The class given is organism-based. The note with it: in vivo, time 5-10 day. Summed up: (§2)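 Balb/c mice, 5 weeks old, infected with 10^5 luciferase-expressing Brazil-strain T. cruzi trypomastigotes. From 4 days post-infection, mice were dosed i.p. at 13 mg/kg/day for 10 days in 2% methylcellulose + 0.5% Tween 80 vehicle, 5 mice/group. Animals were observed over treatment, with imaging after 5 and 10 days of dosing.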

The nature of data set [14]: Toxicity in Trypanosoma cruzi Brazil trypomastigotes expressing firefly luciferase infected BALB/c mouse assessed mortality at 13 mg/kg, ip measured after 5 to 10 days. The class given is organism-based. The conditions noted are these: in vivo, time 5-10 day. In short, it runs like this:
as §2

As for `O=C(Cn1cnc([N+](=O)[O-])n1)Nc1cc(-c2ccc(F)cc2)on1`, in [1], the outcome was Active. Besides, the pKa in data set [2] was 11.
With `N#Cc1ccc(-c2ccc(NC(=O)CCn3cnc([N+](=O)[O-])n3)cc2)cc1`, in data set [3], the Activity entry is recorded as “Non-Toxic”. The outcome in [4] and in data set [5] was Active. For the same molecule, the pKa in [2] amounted to 14.1.
On to `CN(C(=O)Cn1cnc([N+](=O)[O-])n1)c1ccc(C(F)(F)F)cc1`, for which the selectivity ratio in data set [6] and in data set [7] was 6.8 throughout.
Consider `O=C(CCn1cnc([N+](=O)[O-])n1)Nc1ccc(Oc2ccc(F)cc2)cc1`, for which the outcome in data set [8], in data set [10] and in [1] was Active. Also, the Activity result in data set [9] is reported as “Non-Toxic”. Besides, in data set [2], the pKa is 14.5.
Consider `O=C(CCn1cnc([N+](=O)[O-])n1)Nc1cc(-c2ccc(Cl)cc2)no1`, for which the result in [1] was Active. In addition, the pKa in data set [2] came out at 9.14.
With `O=C(Cn1cnc([N+](=O)[O-])n1)Nc1cc(-c2ccc(Cl)cc2)no1`, in [1], the outcome was Active.
As to `O=C(CCn1cnc([N+](=O)[O-])n1)Nc1cccc(OCc2ccccc2)c1`, the outcome in [1] was Active. In [2], this molecule had a pKa of 14.
`CN(C(=O)Cn1ccnc1[N+](=O)[O-])c1ccc(C(F)(F)F)cc1`: the selectivity ratio in [11] was determined as 3.8.
As for `O=C(Cn1cnc([N+](=O)[O-])n1)Nc1cccc(-c2ccccc2)c1`, the IC50 in data set [12] was determined as 179 nM.
Consider `O=C(CCn1cnc([N+](=O)[O-])n1)Nc1cccc(-c2ccccc2)c1`, for which, in data set [1], the outcome was Active. The pKa in [2] amounted to 14.
Turning to `O=C(Cn1cnc([N+](=O)[O-])n1)Nc1ccc(Oc2ccc(F)cc2)cc1`, the selectivity ratio in [6] is 35. The same molecule yielded a pKa in data set [2] of 13.6.
For `O=C(CCn1cnc([N+](=O)[O-])n1)Nc1cc(-c2ccc(F)cc2)on1`, in that order: over 201 and 11.2.
With `O=C(Cn1ccnc1[N+](=O)[O-])NCc1ccccc1`, the result in [4] and in [5] was Active.
On to `O=C(Cn1cnc([N+](=O)[O-])n1)Nc1ccc(Oc2ccccc2)cc1`, for which the selectivity ratio in data set [6] was found to be 34. The molecule further displayed a pKa in data set [2] of 13.3.
Take `O=C(CCn1cnc([N+](=O)[O-])n1)Nc1ccc(Oc2ccccc2)cc1`: the selectivity ratio in [7] stood at 13.5. In data set [1], the result was Active. This molecule yielded a pKa in data set [2] of 14.5.
`O=C(Cn1cnc([N+](=O)[O-])n1)Nc1cccc(OCc2ccccc2)c1`: the selectivity ratio in data set [6] is 14.1; in [7], 20.3; in data set [11], 575. Besides, the IC50 in [12] turned out to be 119 nM. Also, in data set [2], the pKa worked out at 12.8.
Take `O=C(Cn1cnc([N+](=O)[O-])n1)Nc1ccc(Oc2ccc(Cl)cc2)cc1`: the selectivity ratio in [6] came to 22. In [12], this molecule showed an IC50 of 8 nM. The same molecule displayed a pKa in data set [2] of 13.6.
With `O=C(Cn1cnc([N+](=O)[O-])n1)NCc1ccc(C(F)(F)F)cc1`, the figures for the selectivity ratio in data set [6], in [7] and in [11] were 20, 12 and 133, respectively. The molecule also registered a pKa in data set [2] of 12.7.
Turning to `O=C(CCn1cnc([N+](=O)[O-])n1)Nc1ccc(Oc2ccc(Cl)cc2)cc1`, the selectivity ratio in data set [7] amounted to 15. For the same molecule, the outcome in data set [8], in data set [10] and in data set [1] was Active. In addition, the Activity entry in data set [13] is reported as “Toxic”; in [14] it was “Non-Toxic”. In data set [2], this molecule came in with a pKa of 14.5.
As to `N#Cc1ccc(-c2ccc(NC(=O)Cn3cnc([N+](=O)[O-])n3)cc2)cc1`, the selectivity ratio was 490 in [6] and 1190 in data set [11]. Half-maximal inhibition in data set [12] (IC50) was put at 138 nM. The molecule further gave a pKa in [2] of 13.2.
